# Publication PMC7238799 (Pulmonary Circulation, 2020)
# Tests used:
# Multiple ascending dose = type: in vivo, human; settings: for Accumulation in plasma exposure (AUC): approximate
# How it was run: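 Healthy subjects were randomized to test compound or placebo by oral immediate-release capsule in the fasted state. In Cohorts 1–2 (2:1), 50 µg QD escalated to 100, 200, 300 and 400 µg every sixth day if tolerated. In Cohort 3 (4:1), 10 µg BID escalated to 20, 30, 40, 50 and 70 µg. K₂EDTA blood was drawn pre-dose and 0.25–24 h post-dose.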
# healthy subjects = assay: Single ascending dose; type: in vivo, human
# How it was run: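 Subjects received a single oral dose of test compound or identical-appearing placebo capsule and were kept as in-patients. Over seven days, adverse events, vital signs, 12-lead ECG and safety labs (serum chemistry, hematology, urinalysis) were assessed at multiple time points. Data were summarized descriptively by treatment group.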
# [1] = 10 µg BID, steady state, n = 20, mean (SD)
# [2] = 30 µg QD, steady state, n = 3, mean (SD)
# [3] = 40 µg BID, steady state, n = 9, mean (SD)
# [4] = 50 µg BID, steady state, n = 6, mean (SD)
# [5] = 50 µg QD, steady state, n = 16, mean (SD)
# [6] = 100 µg QD, steady state, n = 7, mean (SD)
# [7] = 300 µg QD, steady state, single subject
# [8] = 400 µg QD, near steady-state (Day 21, first day at this dose), single subject
# [9] = total ralinepag, all single doses, n = 24
compound,measurement,setting,value
O=C(O)COC[C@H]1CC[C@H](COC(=O)N(c2ccccc2)c2ccc(Cl)cc2)CC1 [ralinepag],Mean steady-state accumulation of total plasma exposure (AUC),Multiple ascending dose; 10 µg BID,2.64 fold
same,Accumulation ratio Rac(Cmax),Multiple ascending dose; [1],2.07 (0.40)
same,PTR (peak-to-trough plasma concentration ratio),Multiple ascending dose; [1],2.04 (0.32)
same,PTR (peak-to-trough plasma concentration ratio),"Multiple ascending dose; 20 µg BID, steady state, n = 20, mean (SD)",1.97 (0.26)
same,PTR (peak-to-trough plasma concentration ratio),"Multiple ascending dose; 30 µg BID, steady state, n = 10, mean (SD)",1.95 (0.22)
same,"Ctrough,ss",Multiple ascending dose; [2],0.72 (0.20) ng/mL
same,PTR (peak-to-trough plasma concentration ratio),Multiple ascending dose; [2],3.34 (1.20)
same,"Ctrough,ss",Multiple ascending dose; [3],1.51 (0.57) ng/mL
same,PTR (peak-to-trough plasma concentration ratio),Multiple ascending dose; [3],2.28 (0.40)
same,"Ctrough,ss",Multiple ascending dose; [4],2.32 (0.78) ng/mL
same,PTR (peak-to-trough plasma concentration ratio),Multiple ascending dose; [4],2.00 (0.43)
same,Mean EHL,Multiple ascending dose; 50 µg QD,18.4 h
same,Mean steady-state accumulation of total plasma exposure (AUC),Multiple ascending dose; 50 µg QD,1.69 fold
same,Accumulation ratio Rac(AUC),Multiple ascending dose; [5],1.69 (0.24)
same,Accumulation ratio Rac(Cmax),Multiple ascending dose; [5],1.54 (0.31)
same,"Ctrough,ss",Multiple ascending dose; [5],0.76 (0.37) ng/mL
same,PTR (peak-to-trough plasma concentration ratio),Multiple ascending dose; [5],4.33 (2.12)
same,PTR (peak-to-trough plasma concentration ratio),"Multiple ascending dose; 70 µg BID, steady state, single subject",2.36
same,"Ctrough,ss",Multiple ascending dose; [6],1.39 (0.68) ng/mL
same,PTR (peak-to-trough plasma concentration ratio),Multiple ascending dose; [6],4.49 (2.66)
same,"Ctrough,ss",Multiple ascending dose; [7],5.14 ng/mL
same,PTR (peak-to-trough plasma concentration ratio),Multiple ascending dose; [7],3.42
same,"Ctrough,ss",Multiple ascending dose; [8],6.13 ng/mL
same,PTR (peak-to-trough plasma concentration ratio),Multiple ascending dose; [8],3.70
same,"Dose proportionality of Cmax,ss, Ctrough,ss and AUC0–τ,ss",Multiple ascending dose; 10–50 µg BID dose range,approximately dose proportional
same,"Dose proportionality of Cmax,ss, Ctrough,ss and AUC0–τ,ss",Multiple ascending dose; 50–300 µg QD dose range,approximately dose-proportional
same,Accumulation in plasma exposure (AUC),Multiple ascending dose; BID (Q12 hours) dosing,~2.6 fold
same,"Steady-state peak-to-trough ratio, range across doses","Multiple ascending dose; BID dosing, Cohort 3",1.95–2.36
same,Accumulation in plasma exposure (AUC),Multiple ascending dose; QD (Q24 hours) dosing,~1.7 fold
same,"Steady-state peak-to-trough ratio, range across doses","Multiple ascending dose; QD dosing, Cohorts 1 and 2 combined",3.34–4.49
same,Half-life,"Multiple ascending dose; both, human, plasma, oral",1050 to 1100 min
same,AUC,"Multiple ascending dose; human, plasma, oral, 10 ug, AUC0–τ, 10 µg BID, Study Day 1 (non-steady-state), τ 12 h, n = 20, mean (SD)",2.51 ng·h/mL
same,AUC,"Multiple ascending dose; human, plasma, oral, 10 ug, AUC0–τ,ss, 10 µg BID, steady state, τ 12 h, n = 20, mean (SD)",6.68 ng·h/mL
same,Cmax,"Multiple ascending dose; human, plasma, oral, 10 ug, Cmax, 10 µg BID, Study Day 1 (non-steady-state), n = 20, mean (SD)",0.412 ng/mL
same,Cmax,"Multiple ascending dose; human, plasma, oral, 10 ug, Cmax,ss, 10 µg BID, steady state, n = 20, mean (SD)",0.86 ng/mL
same,Tmax,"Multiple ascending dose; human, plasma, oral, 10 ug, Tmax, 10 µg BID, Study Day 1 (non-steady-state), n = 20, median (min–max)",1 h
same,Tmax,"Multiple ascending dose; human, plasma, oral, 10 ug, Tmax,ss, 10 µg BID, steady state, n = 20, median (min–max)",1 h
same,Cmax,"Multiple ascending dose; human, plasma, oral, 20 ug, Cmax,ss, 20 µg BID, steady state, n = 20, mean (SD)",1.8 ng/mL
same,AUC,"Multiple ascending dose; human, plasma, oral, 30 ug, AUC0-τ,ss, 30 µg QD, steady state, τ 24 h, n = 3, mean (SD)",24.8 ng·h/mL
same,Cmax,"Multiple ascending dose; human, plasma, oral, 30 ug, Cmax,ss, 30 µg BID, steady state, n = 10, mean (SD)",2.12 ng/mL
same,Cmax,"Multiple ascending dose; human, plasma, oral, 30 ug, Cmax,ss, 30 µg QD, steady state, n = 3, mean (SD)",2.29 ng/mL
same,Tmax,"Multiple ascending dose; human, plasma, oral, 30 ug, Tmax,ss, 30 µg QD, steady state, n = 3, median (min – max)",1 h
same,Cmax,"Multiple ascending dose; human, plasma, oral, 40 ug, Cmax,ss, 40 µg BID, steady state, n = 9, mean (SD)",3.31 ng/mL
same,AUC,"Multiple ascending dose; human, plasma, oral, 50 ug, AUC0-τ, 50 µg QD, Study Day 1 (non-steady-state), τ 24 h, n = 20, mean (SD)",15.9 ng·h/mL
same,AUC,"Multiple ascending dose; human, plasma, oral, 50 ug, AUC0-τ,ss, 50 µg QD, steady state, τ 24 h, n = 16, mean (SD)",26.2 ng·h/mL
same,AUC,"Multiple ascending dose; human, plasma, oral, 50 ug, AUC0–τ,ss, 50 µg BID, steady state, τ 12 h, n = 6, mean (SD)",36 ng·h/mL
same,Cmax,"Multiple ascending dose; human, plasma, oral, 50 ug, Cmax, 50 µg QD, Study Day 1 (non-steady-state), n = 20, mean (SD)",1.88 ng/mL
same,Cmax,"Multiple ascending dose; human, plasma, oral, 50 ug, Cmax,ss, 50 µg BID, steady state, n = 6, mean (SD)",4.43 ng/mL
same,Cmax,"Multiple ascending dose; human, plasma, oral, 50 ug, Cmax,ss, 50 µg QD, steady state, n = 16, mean (SD)",2.74 ng/mL
same,Tmax,"Multiple ascending dose; human, plasma, oral, 50 ug, Tmax, 50 µg QD, Study Day 1 (non-steady-state), n = 20, median (min – max)",2 h
same,Tmax,"Multiple ascending dose; human, plasma, oral, 50 ug, Tmax,ss, 50 µg BID, steady state, n = 6, median (min–max)",1.25 h
same,Tmax,"Multiple ascending dose; human, plasma, oral, 50 ug, Tmax,ss, 50 µg QD, steady state, n = 16, median (min – max)",1.25 h
same,AUC,"Multiple ascending dose; human, plasma, oral, 70 ug, AUC0–τ,ss, 70 µg BID, steady state, τ 12 h, single subject",25.2 ng·h/mL
same,Cmax,"Multiple ascending dose; human, plasma, oral, 70 ug, Cmax,ss, 70 µg BID, steady state, single subject",4.22 ng/mL
same,Tmax,"Multiple ascending dose; human, plasma, oral, 70 ug, Tmax,ss, 70 µg BID, steady state, single subject",1.5 h
same,AUC,"Multiple ascending dose; human, plasma, oral, 100 ug, AUC0-τ,ss, 100 µg QD, steady state, τ 24 h, n = 7, mean (SD)",48.6 ng·h/mL
same,Cmax,"Multiple ascending dose; human, plasma, oral, 100 ug, Cmax,ss, 100 µg QD, steady state, n = 7, mean (SD)",5.15 ng/mL
same,Tmax,"Multiple ascending dose; human, plasma, oral, 100 ug, Tmax,ss, 100 µg QD, steady state, n = 7, median (min – max)",1.5 h
same,AUC,"Multiple ascending dose; human, plasma, oral, 300 ug, AUC0-τ,ss, 300 µg QD, steady state, τ 24 h, single subject",181 ng·h/mL
same,Cmax,"Multiple ascending dose; human, plasma, oral, 300 ug, Cmax,ss, 300 µg QD, steady state, single subject",17.6 ng/mL
same,Tmax,"Multiple ascending dose; human, plasma, oral, 300 ug, Tmax,ss, 300 µg QD, steady state, single subject",4 h
same,SAEs recorded,healthy subjects; any doses tested,no SAEs
same,"Vital signs, ECGs, safety laboratory tests",healthy subjects; any single dose level,no clinically significant safety issues
same,"Abdominal pain, subjects (%)","healthy subjects; single oral dose 30 µg, n = 6",0
same,"Flushing, subjects (%)","healthy subjects; single oral dose 30 µg, n = 6",0
same,"Headache, subjects (%)","healthy subjects; single oral dose 30 µg, n = 6",2 (33.3%)
same,"Nausea, subjects (%)","healthy subjects; single oral dose 30 µg, n = 6",0
same,Number of AEs reported,"healthy subjects; single oral dose 30 µg, n = 6",2
same,"Pain in jaw, subjects (%)","healthy subjects; single oral dose 30 µg, n = 6",0
same,Total (%) subjects with at least one AE,"healthy subjects; single oral dose 30 µg, n = 6",2 (33.3%)
same,"Vomiting, subjects (%)","healthy subjects; single oral dose 30 µg, n = 6",0
same,"Abdominal pain, subjects (%)","healthy subjects; single oral dose 50 µg, n = 6",1 (16.7%)
same,"Flushing, subjects (%)","healthy subjects; single oral dose 50 µg, n = 6",0
same,"Headache, subjects (%)","healthy subjects; single oral dose 50 µg, n = 6",5 (83.3%)
same,"Nausea, subjects (%)","healthy subjects; single oral dose 50 µg, n = 6",1 (16.7%)
same,Number of AEs reported,"healthy subjects; single oral dose 50 µg, n = 6",11
same,"Pain in jaw, subjects (%)","healthy subjects; single oral dose 50 µg, n = 6",2 (33.3%)
same,Total (%) subjects with at least one AE,"healthy subjects; single oral dose 50 µg, n = 6",5 (83.3%)
same,"Vomiting, subjects (%)","healthy subjects; single oral dose 50 µg, n = 6",0
same,"Abdominal pain, subjects (%)","healthy subjects; single oral dose 100 µg, n = 6",1 (16.7%)
same,"Flushing, subjects (%)","healthy subjects; single oral dose 100 µg, n = 6",1 (16.7%)
same,"Headache, subjects (%)","healthy subjects; single oral dose 100 µg, n = 6",5 (83.3%)
same,"Nausea, subjects (%)","healthy subjects; single oral dose 100 µg, n = 6",2 (33.3%)
same,Number of AEs reported,"healthy subjects; single oral dose 100 µg, n = 6",17
same,"Pain in jaw, subjects (%)","healthy subjects; single oral dose 100 µg, n = 6",3 (50.0%)
same,Total (%) subjects with at least one AE,"healthy subjects; single oral dose 100 µg, n = 6",6 (100%)
same,"Vomiting, subjects (%)","healthy subjects; single oral dose 100 µg, n = 6",2 (33.3%)
same,Tolerability of the 200 µg single dose,healthy subjects; single oral dose 200 µg,not at 200 µg due to AEs of nausea and vomiting
same,"Flushing, subjects (%)","healthy subjects; single oral dose 200 µg, n = 6",1 (16.7%)
same,"Headache, subjects (%)","healthy subjects; single oral dose 200 µg, n = 6",5 (83.3%)
same,"Nausea, subjects (%)","healthy subjects; single oral dose 200 µg, n = 6",3 (50.0%)
same,Number of AEs reported,"healthy subjects; single oral dose 200 µg, n = 6",21
same,"Pain in jaw, subjects (%)","healthy subjects; single oral dose 200 µg, n = 6",1 (16.7%)
same,Total (%) subjects with at least one AE,"healthy subjects; single oral dose 200 µg, n = 6",6 (100%)
same,"Vomiting, subjects (%)","healthy subjects; single oral dose 200 µg, n = 6",6 (100%)
same,Tolerated single dose,"healthy subjects; single oral dose, IR capsule, healthy subjects",up to 100 µg
same,"Abdominal pain, subjects (%)",healthy subjects; [9],3 (12.5%)
same,"Flushing, subjects (%)",healthy subjects; [9],2 (8.3%)
same,"Headache, subjects (%)",healthy subjects; [9],17 (70.8%)
same,"Nausea, subjects (%)",healthy subjects; [9],6 (25.0%)
same,Number of AEs reported,healthy subjects; [9],51
same,"Pain in jaw, subjects (%)",healthy subjects; [9],6 (25.0%)
same,Total (%) subjects with at least one AE,healthy subjects; [9],19 (79.2%)
same,"Vomiting, subjects (%)",healthy subjects; [9],8 (33.3%)
